For 34 compounds, MIC and IC50 results are on record in ChEMBL document CHEMBL1166008, “A new class of potential anti-tuberculosis agents: Synthesis and preliminary evaluation of novel acrylic acid ethyl ester derivatives” (Bioorg Med Chem, 2010).

The subject of one assay is Bacillus cereus. The experiment in a line: Antibacterial activity against Bacillus cereus after 18 to 24 hrs by microtiter plate method. In kind it is functional. An outline of the steps:
(§1)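 Broth microdilution MIC in cation-adjusted Mueller–Hinton broth. Cultures grown statically overnight on tryptic soy agar at 35 °C. Plates incubated 18–24 h at 35 °C and scored growth/no growth. Tetracycline control included.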

Assay [1] concerns Mycolicibacterium smegmatis. The experiment in a line: Antimycobacterial activity against Mycobacterium smegmatis after 48 hrs by microtiter plate method. In kind it is functional. An outline of the steps:
(§2)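 Broth microdilution MIC in Middlebrook 7H9 broth with 10% OADC. Mycobacterial cultures grown statically seven days in the same medium at 35 °C. Plates incubated 48 h at 35 °C and scored growth/no growth. Rifampin positive control.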

Another assay relates to Staphylococcus aureus. Put plainly: Antibacterial activity against Staphylococcus aureus ATCC 29213 after 18 to 24 hrs by microtiter plate method. In kind it is functional. Summed up: as §1
A further assay deals with Escherichia coli. The experiment in a line: Antibacterial activity against Escherichia coli ATCC 25922 after 18 to 24 hrs by microtiter plate method. In kind it is functional. Summed up: as §1
A further assay relates to Mycobacterium avium. Put plainly: Antimycobacterial activity against Mycobacterium avium after 48 hrs by microtiter plate method. In kind it is functional. Summed up:
as §2

In another assay the test system is Mycobacterium kansasii. The experiment in a line: Antimycobacterial activity against Mycobacterium kansasii after 48 hrs by microtiter plate method. In kind it is functional. An outline of the steps: as §2
Another assay has as its system Mycobacteroides chelonae. Put plainly: Antimycobacterial activity against Mycobacterium chelonae after 48 hrs by microtiter plate method. In kind it is functional. Summed up:
as §2

The subject of assay [2] is Mycolicibacterium fortuitum. The experiment in a line: Antimycobacterial activity against Mycobacterium fortuitum after 48 hrs by microtiter plate method. In kind it is functional. An outline of the steps:
as §2

A further assay concerns J774.A1. The experiment in a line: Cytotoxicity against mouse J774A1 cells after 24 hrs by trypan blue exclusion assay. In kind it is cell-based. The following applies: J774.A1, 24 h. Summed up:
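Murine J774A.1 monocytes seeded at 1 × 10^6/well in RPMI 1640. Next day, twofold dilutions of drug in PBS added. Following day, trypan blue added for 10 min, then dead (blue) and live cells counted in three fields per well. IC50 taken as concentration giving 50% dead cells.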

Assay [3] deals with Mycobacterium intracellulare. Put plainly: Antimycobacterial activity against Mycobacterium intracellular after 48 hrs by microtiter plate method. In kind it is functional. An outline of the steps: as §2
In assay [4] the test system is Mycobacterium tuberculosis. Put plainly: Antimycobacterial activity against Mycobacterium tuberculosis H37Rv after 48 hrs by green fluorescent protein-based assay. In kind it is functional. Summed up: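 M. tuberculosis H37Rv carrying high-copy pHIGH22 plasmid expressing GFP. Killing read as loss of GFP fluorescence. Isoniazid and rifampin positive controls.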

Structures are written as SMILES. ≈ marks a conversion by molar mass, not a printed value. A value given as a limit tells only on which side of the number the result lay.

As a reminder, the MIC is the lowest concentration found to suppress growth. Read a high MIC as a need for much substance. In the case of `CCOC(=O)/C=C\Sc1ccc2ccccc2c1`, the MIC was > 128 µg/mL in the assay with Bacillus cereus, 64 µg/mL (≈ 248 µM) in [1], 128 µg/mL (≈ 495 µM) in the assay with Staphylococcus aureus and > 128 µg/mL with Escherichia coli.
Turning to `CCOC(=O)/C=C\Oc1cccc([N+](=O)[O-])c1`, the MIC against Bacillus cereus is > 128 µg/mL; in [1], 64 µg/mL (≈ 270 µM); with Staphylococcus aureus, 64 µg/mL (≈ 270 µM); in the assay with Escherichia coli, > 128 µg/mL.
Take `N#Cc1cccc(/C=C/SC2=NCCS2)c1` [PHENOTHIOSTYRENE]: the MIC against Bacillus cereus was > 128 µg/mL; in assay [1], 64 µg/mL (≈ 260 µM); in the assay with Staphylococcus aureus it was > 128 µg/mL; in the assay with Escherichia coli it was > 128 µg/mL.
`CCOC(=O)/C=C\Oc1cccc(F)c1`: the minimal inhibitory concentration (MIC) (with Bacillus cereus; in [1]; in the assay on Staphylococcus aureus; in the assay on Escherichia coli) was > 128 µg/mL in each case.
A word on the IC50: it is the concentration at which inhibition is half-maximal. Take `CCOC(=O)/C=C\Sc1ccc(C(C)(C)C)cc1`: the MIC was > 128 µg/mL with Bacillus cereus; 64 µg/mL (≈ 242 µM) against Mycobacterium avium; 16 µg/mL (≈ 60.5 µM) in [1]; > 128 µg/mL in the assay with Staphylococcus aureus; 16 µg/mL (≈ 60.5 µM) in the assay on Mycobacterium kansasii; 8 µg/mL (≈ 30.3 µM) against Mycobacteroides chelonae. Further, the MIC with Escherichia coli is > 128 µg/mL; in assay [2], 4 µg/mL (≈ 15.1 µM); in assay [3] it was 128 µg/mL (≈ 484 µM); in [4] it was 25 µg/mL (≈ 94.6 µM). For the same compound, the IC50 in the assay with J774.A1 was 150 µg/mL (≈ 567 µM).
As to `CCOC(=O)/C=C\n1cccn1`, the minimum inhibitory concentration (MIC) (in the assay on Bacillus cereus; in assay [1]; against Staphylococcus aureus; with Escherichia coli) was > 128 µg/mL each time.
As to `CCOC(=O)/C=C\Sc1ccccc1C(C)C`, the minimal inhibitory concentration (MIC) (against Bacillus cereus; in [1]; with Staphylococcus aureus; against Escherichia coli) was > 128 µg/mL throughout.
Take `CCOC(=O)/C=C\n1ncc2ccccc21`: the MIC (in the assay with Bacillus cereus; in assay [1]; against Staphylococcus aureus; in the assay on Escherichia coli) was > 128 µg/mL throughout.
With `CCOC(=O)/C=C\SC1CCCCC1`, the minimal inhibitory concentration (MIC) (against Bacillus cereus; in assay [1]; in the assay on Staphylococcus aureus; in the assay on Escherichia coli) was > 128 µg/mL in each case.
As to `CCOC(=O)/C=C\Oc1ccccc1C`, the MIC (against Bacillus cereus; in [1]; against Staphylococcus aureus; in the assay with Escherichia coli) was > 128 µg/mL in each case.
Take `NNC(=O)c1ccncc1` [ISONIAZID]: in assay [4], 0.25 µg/mL (≈ 1.82 µM) was the least that counted as inhibitory (MIC).
`CCOC(=O)/C=C\n1nnnc1SC`: the minimal inhibitory concentration (MIC) is > 128 µg/mL in the assay with Bacillus cereus, 128 µg/mL (≈ 597 µM) in assay [1], > 128 µg/mL against Staphylococcus aureus and > 128 µg/mL in the assay with Escherichia coli.
Consider `CCOC(=O)/C=C\Sc1ccccc1C(=O)OC`, for which the minimal inhibitory concentration (MIC) against Bacillus cereus was > 128 µg/mL; in assay [1] it was 64 µg/mL (≈ 240 µM); with Staphylococcus aureus, > 128 µg/mL; against Escherichia coli it was > 128 µg/mL.
As to `CCOC(=O)/C=C\Oc1ccc(C(N)=O)cc1`, the MIC (with Bacillus cereus; in [1]; against Staphylococcus aureus; in the assay with Escherichia coli) was > 128 µg/mL throughout.
In the case of `CCOC(=O)/C=C\Oc1cccc2ccccc12`, the minimum inhibitory concentration (MIC) is > 128 µg/mL with Bacillus cereus, 64 µg/mL (≈ 264 µM) in [1], > 128 µg/mL in the assay with Staphylococcus aureus and > 128 µg/mL against Escherichia coli.
With `CO[C@H]1/C=C/O[C@@]2(C)Oc3c(C)c(O)c4c(O)c(c(/C=N/N5CCN(C)CC5)c(O)c4c3C2=O)NC(=O)/C(C)=C\C=C\[C@H](C)[C@H](O)[C@@H](C)[C@@H](O)[C@@H](C)[C@H](OC(C)=O)[C@@H]1C` [RIFAMPIN], the values for the MIC in [1] and in assay [4] were 64 µg/mL (≈ 77.8 µM) and < 0.03 µg/mL, respectively.
`CCOC(=O)/C=C\n1ccc2ccccc21`: the MIC (in the assay on Bacillus cereus; in [1]; with Staphylococcus aureus; in the assay on Escherichia coli) was > 128 µg/mL in each case.
Consider `CCOC(=O)/C=C\n1nnc2ccccc21`, for which the MIC (with Bacillus cereus; in assay [1]; against Staphylococcus aureus; against Escherichia coli) was > 128 µg/mL each time.
On to `CCOC(=O)/C=C\Oc1ccccc1C(=O)OC`, for which the MIC (in the assay on Bacillus cereus; in assay [1]; against Staphylococcus aureus; with Escherichia coli) was > 128 µg/mL in each case.
On to `CCOC(=O)/C=C\Oc1ccsc1C(=O)OC`, for which the minimum inhibitory concentration (MIC) (against Bacillus cereus; in assay [1]; in the assay on Staphylococcus aureus; in the assay with Escherichia coli) was > 128 µg/mL each time.
With `CCOC(=O)/C=C\Sc1ccc(O)cc1`, the minimal inhibitory concentration (MIC) was 128 µg/mL (≈ 571 µM) in the assay with Bacillus cereus, 64 µg/mL (≈ 285 µM) in [1], 128 µg/mL (≈ 571 µM) against Staphylococcus aureus and > 128 µg/mL against Escherichia coli.
Take `CCOC(=O)/C=C\Oc1ccc2ccccc2c1`: the minimal inhibitory concentration (MIC) against Bacillus cereus is > 128 µg/mL; in [1] it was 128 µg/mL (≈ 528 µM); in the assay on Staphylococcus aureus it was > 128 µg/mL; in the assay on Escherichia coli, > 128 µg/mL.
As for `CCOC(=O)/C=C\Sc1ncccn1`, the MIC against Bacillus cereus was > 128 µg/mL; in assay [1], 64 µg/mL (≈ 304 µM); with Staphylococcus aureus it was > 128 µg/mL; with Escherichia coli, > 128 µg/mL.
With `CCOC(=O)/C=C\Sc1cccc2ccccc12`, the minimum inhibitory concentration (MIC) in the assay with Bacillus cereus was > 128 µg/mL; in assay [1], 128 µg/mL (≈ 495 µM); in the assay with Staphylococcus aureus, > 128 µg/mL; against Escherichia coli it was > 128 µg/mL.
On to `CCOC(=O)/C=C\Oc1ccc(F)cc1`, for which the MIC (with Bacillus cereus; in assay [1]; with Staphylococcus aureus; in the assay with Escherichia coli) was > 128 µg/mL throughout.
Regarding `CCOC(=O)/C=C\Oc1cccnc1`, the MIC (in the assay on Bacillus cereus; in assay [1]; against Staphylococcus aureus; against Escherichia coli) was > 128 µg/mL each time.
With `CCOC(=O)/C=C\Oc1cc(OC)cc(OC)c1`, the minimum inhibitory concentration (MIC) against Bacillus cereus is > 128 µg/mL; in [1], 128 µg/mL (≈ 507 µM); in the assay with Staphylococcus aureus, > 128 µg/mL; against Escherichia coli, > 128 µg/mL.
With `CCOC(=O)/C=C\Sc1ccccn1`, the MIC was > 128 µg/mL in the assay with Bacillus cereus, 128 µg/mL (≈ 612 µM) in assay [1], > 128 µg/mL in the assay on Staphylococcus aureus and > 128 µg/mL in the assay with Escherichia coli.
Take `CCOC(=O)/C=C\Oc1ccccc1C(C)C`: the MIC (against Bacillus cereus; in [1]; with Staphylococcus aureus; with Escherichia coli) was > 128 µg/mL each time.
Turning to `CCOC(=O)/C=C\Oc1nc2ccccc2s1`, the minimal inhibitory concentration (MIC) in the assay on Bacillus cereus was > 128 µg/mL; in assay [1], 128 µg/mL (≈ 513 µM); in the assay on Staphylococcus aureus, > 128 µg/mL; against Escherichia coli it was > 128 µg/mL.
With `CCOC(=O)/C=C\n1ccnc1`, the minimal inhibitory concentration (MIC) (against Bacillus cereus; in assay [1]; in the assay on Staphylococcus aureus; with Escherichia coli) was > 128 µg/mL each time.
Consider `CCOC(=O)/C=C\Sc1cccs1`, for which the MIC is > 128 µg/mL in the assay with Bacillus cereus, 128 µg/mL (≈ 597 µM) in assay [1], > 128 µg/mL with Staphylococcus aureus and > 128 µg/mL against Escherichia coli.
As to `CCOC(=O)/C=C\Oc1ccc(C(C)(C)C)cc1`, the minimal inhibitory concentration (MIC) was > 128 µg/mL against Bacillus cereus, 128 µg/mL (≈ 515 µM) in assay [1], > 128 µg/mL against Staphylococcus aureus and > 128 µg/mL with Escherichia coli.
With `CCOC(=O)/C=C\Sc1nc2ccccc2s1`, the minimum inhibitory concentration (MIC) was > 128 µg/mL in the assay on Bacillus cereus; 64 µg/mL (≈ 241 µM) against Mycobacterium avium; 32 µg/mL (≈ 121 µM) in assay [1]; > 128 µg/mL in the assay with Staphylococcus aureus; 8 µg/mL (≈ 30.1 µM) against Mycobacterium kansasii; 8 µg/mL (≈ 30.1 µM) with Mycobacteroides chelonae. Moreover, the MIC against Escherichia coli was > 128 µg/mL; in [2] it was 16 µg/mL (≈ 60.3 µM); in [3] it was 16 µg/mL (≈ 60.3 µM); in [4], 25 µg/mL (≈ 94.2 µM). In the assay with J774.A1, this compound registered an IC50 of 200 µg/mL (≈ 754 µM).
